Experimental data as given in ChEMBL document CHEMBL1154861, “Antioxidant and antiviral activities of silybin fatty acid conjugates” (Eur J Med Chem, 2010).

Key:
[1] = system: Radical scavenging activity; test: Antioxidant activity assessed as DPPH radical scavenging activity for 10 mins; format: functional
Outline: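 Test compound in DMSO/MeOH 1:9 (0–20.0 mM, solution added) mixed 1:1 by volume with 0.1 mM DPPH in the same solvent; absorbance change followed at 540 nm over 10 min. IC50 is the concentration giving 50% absorbance reduction; three measurements in three independent experiments, mean with standard deviation.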

[2] = system: Influenza A virus; test: Antiviral activity against Influenza A virus (A/PR8/34(H1N1)) infected in MDCK cells assessed as inhibition of plaque formation; format: functional, organism-based; conditions: A/Puerto Rico/8/1934(H1N1)
Outline: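 Compound premixed with virus in Opti-MEM I with 0.2% DMSO for 30 min at room temperature. The mixture was applied to confluent MDCK monolayers (MOI 2.5×10^-4) for 1 h at room temperature, then washed. Cells were overlaid with agar medium containing trypsin and 0.2% BSA for about 2 days at 37 °C, then fixed with glutaraldehyde and stained with methylene blue. EC50 is the concentration cutting plaque number 50% versus untreated.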

[3] = Selectivity index, ratio of CC50 for MDCK cells to EC50 for Influenza A virus (A/PR8/34(H1N1)); format: toxicity, cell-based; conditions: dog, read-out: Ratio CC50/EC50
[4] = Cytotoxicity against MDCK cells after 2 hrs by MTT assay; format: cell-based, Canis lupus familiaris; conditions: dog
Outline: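 MDCK cells seeded at 1.5×10^4 per well in DMEM/10% FCS for 4–5 h, washed, exposed to compound in Opti-MEM I with 0.2% DMSO for 2 h. Then washed and kept in DMEM with 0.2% BSA for 24 h at 37 °C, 5% CO2. Viability by MTT reduction; CC50 relative to untreated wells.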

[5] = system: Liver microsomes; test: Antioxidant activity in Wistar rat liver microsomes assessed as inhibition of lipid peroxidation after 1 hr by thiobarbiturate color reaction; format: functional, Microsome
Outline: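 Wistar rat liver microsomes in 50 mM Tris-HCl, 100 mM KCl, 0.1 mM EDTA, pH 7.4 (0.625 mg protein/mL). Compound (0–100 μM in DMSO, as added) incubated with tert-butylhydroperoxide (10 mM stock) at 37 °C for 1 h. TBA/TCA added, heated 90 °C 15 min, centrifuged, read at 535 nm. IC50 is 50% inhibition of colour; triplicates in three experiments.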

SMILES	IC50 [1]	EC50 [2]	selectivity ratio [3]	CC50 at 2 h [4]	IC50 [5]
CCCCCCCCCCCCCCCC(=O)OCC1Oc2ccc([C@H]3Oc4cc(O)cc(O)c4C(=O)[C@@H]3O)cc2OC1c1ccc(O)c(OC)c1 (stereo partly drawn)	3200 µM	3 µM	> 160	> 480 µM	51.9 µM
CCCCCCCCCCCCCCCC(=O)Oc1cc(O)c2c(c1)O[C@H](c1ccc3c(c1)OC(c1ccc(O)c(OC)c1)C(CO)O3)[C@@H](O)C2=O (stereo partly drawn)	3600 µM	–	–	–	28.9 µM
CCCC(=O)OCC1Oc2ccc([C@H]3Oc4cc(O)cc(O)c4C(=O)[C@@H]3O)cc2OC1c1ccc(O)c(OC)c1 (stereo partly drawn)	3400 µM	24 µM	12.5	300 µM	91.7 µM
CCCC(=O)Oc1cc(O)c2c(c1)O[C@H](c1ccc3c(c1)OC(c1ccc(O)c(OC)c1)C(CO)O3)[C@@H](O)C2=O (stereo partly drawn)	2300 µM	14 µM	21.4	300 µM	101 µM
CCCCCCCC(=O)Oc1cc(O)c2c(c1)O[C@H](c1ccc3c(c1)OC(c1ccc(O)c(OC)c1)C(CO)O3)[C@@H](O)C2=O (stereo partly drawn)	4000 µM	6 µM	40	240 µM	117 µM
CCCCCCCCCCCC(=O)Oc1cc(O)c2c(c1)O[C@H](c1ccc3c(c1)OC(c1ccc(O)c(OC)c1)C(CO)O3)[C@@H](O)C2=O (stereo partly drawn)	3000 µM	6 µM	> 93.3	> 560 µM	44.7 µM
CCCCCCCCCCCC(=O)OCC1Oc2ccc([C@H]3Oc4cc(O)cc(O)c4C(=O)[C@@H]3O)cc2OC1c1ccc(O)c(OC)c1 (stereo partly drawn)	2800 µM	3 µM	40	120 µM	50.5 µM
CCCCCCCC(=O)OCC1Oc2ccc([C@H]3Oc4cc(O)cc(O)c4C(=O)[C@@H]3O)cc2OC1c1ccc(O)c(OC)c1 (stereo partly drawn)	3200 µM	–	–	30 µM	61.1 µM
COc1cc(C2Oc3cc([C@H]4Oc5cc(O)cc(O)c5C(=O)[C@@H]4O)ccc3OC2CO)ccc1O (stereo partly drawn) [SILIBININ]	2100 µM	–	–	> 800 µM	58.1 µM
